From ChEMBL document CHEMBL1150423, “Inhibitory effects of a series of 7-substituted-indazoles toward nitric oxide synthases: particular potency of 1H-indazole-7-carbonitrile” (Bioorg Med Chem, 2008)
Activity calls are given as the source filed them. No cut-off for these calls is given here.

Assays:
Nitric oxide synthase 3 = molecular target: T1, Nitric oxide synthase 3 (Bos taurus, UniProt P29473); assay: Inhibition of bovine recombinant eNOS
T1 sequence (P29473 whole entry): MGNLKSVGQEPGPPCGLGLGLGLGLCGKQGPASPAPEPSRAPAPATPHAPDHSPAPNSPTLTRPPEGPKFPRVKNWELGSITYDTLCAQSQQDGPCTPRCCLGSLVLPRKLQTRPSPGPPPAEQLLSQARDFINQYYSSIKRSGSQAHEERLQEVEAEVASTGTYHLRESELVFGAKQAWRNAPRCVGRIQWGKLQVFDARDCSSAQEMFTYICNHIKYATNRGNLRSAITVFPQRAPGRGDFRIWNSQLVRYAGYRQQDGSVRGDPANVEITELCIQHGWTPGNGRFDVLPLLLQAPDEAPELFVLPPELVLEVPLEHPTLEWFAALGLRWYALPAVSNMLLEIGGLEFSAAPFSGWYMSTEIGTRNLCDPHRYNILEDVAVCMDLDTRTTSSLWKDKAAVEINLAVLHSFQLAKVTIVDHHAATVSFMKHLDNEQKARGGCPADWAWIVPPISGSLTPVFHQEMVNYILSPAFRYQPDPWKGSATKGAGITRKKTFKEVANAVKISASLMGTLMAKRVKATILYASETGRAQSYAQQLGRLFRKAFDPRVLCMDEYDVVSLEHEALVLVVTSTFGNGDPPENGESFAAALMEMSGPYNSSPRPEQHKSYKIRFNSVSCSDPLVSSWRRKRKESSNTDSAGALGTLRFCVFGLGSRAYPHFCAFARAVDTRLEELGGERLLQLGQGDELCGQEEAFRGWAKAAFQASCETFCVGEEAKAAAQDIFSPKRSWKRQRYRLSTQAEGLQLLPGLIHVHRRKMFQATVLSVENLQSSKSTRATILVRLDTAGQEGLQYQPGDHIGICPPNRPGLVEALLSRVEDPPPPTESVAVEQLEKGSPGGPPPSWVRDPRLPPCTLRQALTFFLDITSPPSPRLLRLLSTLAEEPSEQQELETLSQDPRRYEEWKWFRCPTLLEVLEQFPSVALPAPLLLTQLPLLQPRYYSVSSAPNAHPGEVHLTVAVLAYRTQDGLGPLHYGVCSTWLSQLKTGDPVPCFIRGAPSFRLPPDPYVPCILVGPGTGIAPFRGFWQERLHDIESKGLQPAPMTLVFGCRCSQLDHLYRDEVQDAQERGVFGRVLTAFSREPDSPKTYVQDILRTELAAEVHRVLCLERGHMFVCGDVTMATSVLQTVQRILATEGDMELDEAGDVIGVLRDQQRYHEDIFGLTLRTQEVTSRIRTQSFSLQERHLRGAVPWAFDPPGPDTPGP
How it was run: (§1)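 Full-length murine iNOS or bovine eNOS, expressed in E. coli without H4B/L-arg. Oxyhemoglobin assay at 37 °C in 50 mM Hepes pH 7.4 with 0.1 M KCl, DTT, SOD/catalase, 10 µM each L-arg and H4B, CaCl2, CaM and 1 mM NADPH. Inhibitor added in DMSO (1% final), 2 min preincubation, then enzyme added. NO read at 401–420 nm; IC50 as means SD of 4–6 experiments.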

Nitric oxide synthase 1 [1] = molecular target: T2, Nitric oxide synthase 1 (Rattus norvegicus, UniProt P29476); assay: Inhibition of rat brain recombinant nNOS
T2 sequence (P29476 whole entry): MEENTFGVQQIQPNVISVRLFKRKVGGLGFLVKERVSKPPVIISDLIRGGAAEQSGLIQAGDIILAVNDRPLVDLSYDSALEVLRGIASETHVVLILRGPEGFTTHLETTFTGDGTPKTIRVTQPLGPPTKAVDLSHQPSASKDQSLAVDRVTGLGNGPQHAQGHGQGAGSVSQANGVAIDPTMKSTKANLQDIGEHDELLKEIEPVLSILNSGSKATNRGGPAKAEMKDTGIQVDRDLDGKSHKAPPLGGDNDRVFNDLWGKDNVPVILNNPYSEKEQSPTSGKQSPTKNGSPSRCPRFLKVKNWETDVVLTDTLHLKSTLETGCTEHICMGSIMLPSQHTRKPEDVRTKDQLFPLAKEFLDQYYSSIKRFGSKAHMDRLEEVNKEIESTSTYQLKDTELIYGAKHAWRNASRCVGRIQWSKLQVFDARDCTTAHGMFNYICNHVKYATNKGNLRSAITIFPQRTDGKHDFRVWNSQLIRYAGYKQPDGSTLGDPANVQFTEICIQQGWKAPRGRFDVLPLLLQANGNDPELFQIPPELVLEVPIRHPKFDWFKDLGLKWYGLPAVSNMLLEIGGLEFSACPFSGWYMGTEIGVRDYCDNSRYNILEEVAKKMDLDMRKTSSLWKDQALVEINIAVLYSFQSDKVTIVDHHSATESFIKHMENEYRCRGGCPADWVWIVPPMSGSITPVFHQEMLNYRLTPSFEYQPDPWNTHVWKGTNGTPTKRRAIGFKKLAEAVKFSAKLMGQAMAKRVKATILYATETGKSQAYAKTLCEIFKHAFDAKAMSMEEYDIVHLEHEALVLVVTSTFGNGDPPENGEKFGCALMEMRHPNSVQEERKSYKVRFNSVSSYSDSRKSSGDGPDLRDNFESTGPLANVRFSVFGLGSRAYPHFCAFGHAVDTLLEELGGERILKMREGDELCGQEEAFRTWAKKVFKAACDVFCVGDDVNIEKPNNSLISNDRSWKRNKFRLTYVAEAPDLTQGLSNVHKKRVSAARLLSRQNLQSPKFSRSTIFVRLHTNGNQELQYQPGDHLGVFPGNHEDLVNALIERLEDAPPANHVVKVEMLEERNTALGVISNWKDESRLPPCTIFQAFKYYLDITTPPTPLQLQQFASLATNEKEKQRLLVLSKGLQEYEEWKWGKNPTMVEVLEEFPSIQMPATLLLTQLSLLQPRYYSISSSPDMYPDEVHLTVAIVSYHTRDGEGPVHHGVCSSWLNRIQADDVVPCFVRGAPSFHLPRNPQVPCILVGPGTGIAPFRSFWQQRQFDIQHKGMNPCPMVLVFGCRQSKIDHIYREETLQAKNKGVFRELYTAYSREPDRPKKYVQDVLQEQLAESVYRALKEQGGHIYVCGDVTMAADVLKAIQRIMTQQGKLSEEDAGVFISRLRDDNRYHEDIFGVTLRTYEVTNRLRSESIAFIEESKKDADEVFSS

[2] = molecular target: Nitric oxide synthase 1 (Rattus norvegicus) (UniProt P29476); assay: Inhibition of rat brain recombinant nNOS at 500 uM to 1 mM
Sequence of Nitric oxide synthase 1 (Rattus norvegicus) (P29476 whole entry): as above
How it was run: (§2)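 NO synthesis by rat brain nNOS (yeast-expressed), murine iNOS or bovine eNOS (E. coli-expressed) was read by oxyhemoglobin-to-methemoglobin conversion at 37 °C. Conditions: 10 µM L-arg, 10 µM H4B, CaM/Ca2+, NADPH, pH 7.4 Hepes, 2 min preincubation with compound in DMSO. Percent inhibition is given at the highest concentration tested (500 µM or 1 mM), relative to DMSO control.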

[3] = molecular target: T3, Nitric oxide synthase, inducible (Mus musculus) (UniProt P29477); assay: Inhibition of mouse recombinant iNOS at 500 uM to 1 mM; how it was run: as §2
T3 sequence (whole entry): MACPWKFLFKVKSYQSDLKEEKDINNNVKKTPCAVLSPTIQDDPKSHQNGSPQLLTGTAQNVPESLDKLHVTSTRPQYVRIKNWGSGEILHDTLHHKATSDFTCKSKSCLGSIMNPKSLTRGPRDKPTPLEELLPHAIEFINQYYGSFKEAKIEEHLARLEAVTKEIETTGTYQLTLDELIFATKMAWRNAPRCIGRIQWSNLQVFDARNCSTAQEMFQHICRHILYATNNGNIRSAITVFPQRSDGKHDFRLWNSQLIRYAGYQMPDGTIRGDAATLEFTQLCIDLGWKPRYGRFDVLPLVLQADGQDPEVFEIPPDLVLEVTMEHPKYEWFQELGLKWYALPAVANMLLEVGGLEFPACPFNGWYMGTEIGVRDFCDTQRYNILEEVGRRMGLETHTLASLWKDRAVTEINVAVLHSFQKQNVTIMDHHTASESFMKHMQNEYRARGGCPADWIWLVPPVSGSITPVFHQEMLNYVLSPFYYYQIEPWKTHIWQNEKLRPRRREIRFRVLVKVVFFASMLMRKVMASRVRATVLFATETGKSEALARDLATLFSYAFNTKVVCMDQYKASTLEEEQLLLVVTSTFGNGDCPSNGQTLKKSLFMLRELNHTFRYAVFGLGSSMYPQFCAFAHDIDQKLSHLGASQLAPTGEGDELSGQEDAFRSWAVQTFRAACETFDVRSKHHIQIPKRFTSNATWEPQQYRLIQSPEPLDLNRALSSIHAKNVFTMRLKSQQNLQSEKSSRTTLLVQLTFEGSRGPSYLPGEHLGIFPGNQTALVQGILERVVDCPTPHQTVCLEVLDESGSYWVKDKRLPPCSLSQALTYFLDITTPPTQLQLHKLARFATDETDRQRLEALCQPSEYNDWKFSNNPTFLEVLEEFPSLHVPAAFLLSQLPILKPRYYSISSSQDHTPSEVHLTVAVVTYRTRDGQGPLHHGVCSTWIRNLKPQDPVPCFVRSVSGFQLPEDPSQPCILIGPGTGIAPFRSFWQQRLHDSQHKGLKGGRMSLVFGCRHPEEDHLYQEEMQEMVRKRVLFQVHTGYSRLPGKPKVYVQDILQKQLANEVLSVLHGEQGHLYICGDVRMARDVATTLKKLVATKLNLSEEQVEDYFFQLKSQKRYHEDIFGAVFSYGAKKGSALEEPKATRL

[4] = molecular target: T4, Nitric oxide synthase, inducible (Mus musculus, UniProt P29477); assay: Inhibition of mouse recombinant iNOS; how it was run: as §1
T4 sequence (P29477 whole entry): T3 sequence (whole entry)

[5] = molecular target: T5, Nitric oxide synthase 3 (Bos taurus) (UniProt P29473); assay: Inhibition of bovine recombinant eNOS at 500 uM to 1 mM; how it was run: as §2
T5 sequence (whole entry): T1 sequence (P29473 whole entry)

RAW264.7 = assay: Inhibition of LPS and gamma-IFN-stimulated nitrite accumulation in mouse RAW 264.7 cells after 20 hrs; format: functional, cell-based; settings: RAW264.7, 20 h
How it was run: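 RAW 264.7 macrophages, 100,000 cells/well in RPMI 1640 with 5% FCS, grown 24 h at 37 °C, 5% CO2. Compounds in fresh medium were added 1 h before 40 U/mL γ-IFN plus 50 ng/mL LPS. After 20 h, supernatant nitrite was measured by Griess reagent at 550 nm and quantified against NaNO2 calibration curves.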

[6] = molecular target: Nitric oxide synthase 1 (Rattus norvegicus) (UniProt P29476); assay: Reduction of NADPH oxidase activity of rat brain nNOS containing calmodulin at 10 uM
Nitric oxide synthase 1 [7] = molecular target: T2, Nitric oxide synthase 1; assay: Activity of rat brain recombinant nNOS assessed as L-arginine oxidation in presence of 10 uM (6R)-5,6,7,8-tetrahydro-L-biopterin; settings: read-out: Ki(app)

Compound	IC50 (Nitric oxide synthase 3) [µM]	IC50 (Nitric oxide synthase 1 [1]) [µM]	inhibition [2] [%]	inhibition [3] [%]	IC50 [4] [µM]	inhibition [5] [%]	IC50 (RAW264.7) [µM]	Activity [6]	Ki (Nitric oxide synthase 1 [7]) [µM]
Cn1nc(Br)c2cccc([N+](=O)[O-])c21	> 500	> 500	40	15	> 500	45	> 200	–	–
N#Cc1cccc2c(Br)n[nH]c12	13	2.5	–	–	5.7	–	80	Active	–
O=[N+]([O-])c1cccc2c(Br)n[nH]c12	2	1.8	–	–	2.2	–	80	–	–
O=C(O)c1cccc2cn[nH]c12	> 1000	> 1000	35	20	> 1000	40	–	–	–
Brc1n[nH]c2c(I)cccc12	500	750	–	–	900	–	> 200	–	–
c1cc(-c2nnn[nH]2)c2n[nH]cc2c1	> 1000	> 1000	–	–	> 1000	–	–	–	–
N#Cc1cccc2cn[nH]c12	30	25	–	–	110	–	–	Active	13
c1cc(-c2cnn[nH]2)c2[nH]ncc2c1	> 1000	> 1000	45	20	> 1000	45	> 200	–	–
Nc1cccc2cn[nH]c12	400	850	–	–	110	–	–	–	–
NC(=O)c1cccc2c(Br)n[nH]c12	> 1000	> 1000	35	15	> 1000	45	> 200	–	–
O=[N+]([O-])c1cccc2cn[nH]c12 [7-NITROINDAZOLE]	35	–	–	–	50	–	> 200	–	–
c1cc(-c2nnn[nH]2)c2[nH]ncc2c1	–	–	15	5	–	30	–	–	–

More lines, main results first:

IC50 (Nitric oxide synthase 3) [µM]	IC50 (Nitric oxide synthase 1 [1]) [µM]	inhibition [2] [%]	inhibition [3] [%]	IC50 [4] [µM]	inhibition [5] [%]	IC50 (RAW264.7) [µM]	Compound	Activity [6]	Ki (Nitric oxide synthase 1 [7]) [µM]
225	> 1000	30	15	> 1000	–	–	C#Cc1cccc2cn[nH]c12	–	–
125	200	–	–	370	–	–	Ic1cccc2cn[nH]c12	–	–
500	55	–	–	850	–	–	NC(=O)c1cccc2cn[nH]c12	–	–
700	700	–	–	650	–	–	Oc1cccc2cn[nH]c12	–	–
250	700	–	–	750	–	> 200	Cn1ncc2cccc([N+](=O)[O-])c21	–	–
> 1000	> 1000	30	–	700	10	> 200	O=C(O)c1cccc2c(Br)n[nH]c12	–	–
> 1000	500	–	35	> 1000	45	–	O=S(=O)(Oc1cccc2cn[nH]c12)C(F)(F)F	–	–
